The nature of experiment [1]: Cytotoxicity against mouse peritoneal macrophages cells after 24 hrs by MTT assay. Format: cell-based. The settings on record: Macrophage. In short, it runs like this:
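Mouse cells harvested 4 days after intraperitoneal 10% thioglycollate, about 70% macrophages. Plated at 1 × 10^5/well and left to adhere for 3 h in DMEM with 10% FBS, 2 mM L-glutamine, 25 mM HEPES, antibiotics and 5 mM sodium pyruvate at 37 °C. Treated 24 h with compounds at 0.1-10 µg/mL. MTT (5 mg/mL) for 3 h, DMSO solubilization, OD490 read.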
A general note: Tetrazolium assays rely on reduction of a dye to a coloured formazan, in cell work by metabolically active cells.

For another experiment, the system named is Caco-2. The experiment can be described thus: Cytotoxicity against human Caco-2 cells after 24 hrs by MTT assay. The format is functional, cell-based. As to conditions: Caco-2, 24 h. In short, it runs like this: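 Caco-2 cells kept in DMEM with 10% FBS, 25 mM HEPES, 100 U/mL penicillin and 100 µg/mL streptomycin at 37 °C under humidified 5% CO2. Seeded at 1 × 10^4/well for 48 h, then exposed to compounds (0.1-10 µg/mL) for 24 h. MTT (5 mg/mL) added for 3 h at 37 °C, formazan dissolved in DMSO, OD490 read. IC50 reported.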

This is an account of results in ChEMBL document CHEMBL1158782, “Cytotoxic germacrane sesquiterpenes from the aerial parts of Santolina insularis” (J Nat Prod, 2005).

With `C=C1C[C@@H](O)/C=C(\C)CC[C@@H](C(C)C)[C@@H](O)C1`, the IC50 (in general, the point on the concentration scale where inhibition reaches its midpoint) in experiment [1] is at least 10 µg/mL.
As for `C=C1C[C@@H](O)[C@H](O)[C@]2(C)CC[C@@H](C(C)C)[C@@H](O)[C@@H]1O2`, the IC50 in experiment [1] was at least 10 µg/mL; in the experiment on Caco-2, 3.7 µM.
`C=C1C[C@@H](O)[C@H](O)/C(C)=C\C[C@@H](C(C)C)[C@@H](O)[C@@H]1O`: the IC50 in experiment [1] is at least 10 µg/mL.
Take `C=C1CC[C@@H](C(C)C)[C@@H](O)/C=C(\C)[C@H](O)CC1=O`: the IC50 in experiment [1] was at least 10 µg/mL.
On the same count and under the same terms, as for `C/C1=C\[C@H](O)C[C@]2(C)O[C@H]2[C@H](O)[C@H](C(C)C)CC1`, the figure is at least 10 µg/mL; as for `C/C1=C\[C@H](O)C/C(C)=C/[C@H](O)[C@H](C(C)C)CC1`, at least 10 µg/mL; as for `CC(C)[C@@H]1CC[C@]2(C)O[C@H]2[C@H](O)C[C@]2(C)O[C@H]2[C@@H]1O`, at least 10 µg/mL.
As for `C/C1=C/C[C@@H](C(C)C)[C@@H](O)[C@@H]2O[C@@]2(C)C[C@@H](O)[C@@H]1O`, the IC50 in experiment [1] is at least 10 µg/mL; in the experiment on Caco-2, 1.1 µM.
In experiment [1], `CC(=O)O[C@H]1/C=C(\C)CC[C@@H](C(C)C)[C@@H](O)[C@@H]2O[C@@]2(C)C1` showed an IC50 of at least 10 µg/mL.
